ChEMBL document CHEMBL3871269, “Conjugates of podophyllotoxin and norcantharidin as dual inhibitors of topoisomeraseⅡ and protein phosphatase 2A” (Eur J Med Chem, 2016)
Activity calls are given as the source filed them. The rule behind the calls is not given here.

Tests used:
[1] = Cytotoxicity against human A549 cells measured after 48 hrs by MTT assay; type: functional, cell-based; details: A549, 48 h
How it was run: (§1)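 MTT growth assay; cells seeded at 5×10³/well in RPMI1640 with 10% heat-inactivated FBS, attached 4–6 h, then exposed to five concentrations (0.01–100 μM, compounds dissolved in saline) for 48 h at 37 °C, 5% CO₂. MTT added for 4 h, formazan dissolved in DMSO, absorbance read at 490 nm. IC50 taken from log plot of percent of control versus concentration; means ± SD of triplicate experiments.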

[2] = Cytotoxicity against human WI38 cells measured after 48 hrs by MTT assay; type: toxicity, cell-based, WI-38
How it was run: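 MTT growth inhibition in WI-38 lung fibroblasts. Cells seeded at 5×10³/well in RPMI1640 with 10% heat-inactivated FBS, attached 4–6 h, then exposed 48 h at 37 °C, 5% CO₂ to five concentrations (0.01–100 μM, saline-dissolved). MTT 4 h, DMSO solubilisation, A490. IC50 from log plot of percent control vs concentration; triplicate, mean ± SD.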

[3] = Inhibition of human RBC PP2A assessed as reduction in free phosphate ion release using Lys-Arg-pThr-Ile-Arg as substrate preincubated for 10 mins followed by substrate addition measured after 60 mins by malachite green method
How it was run: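 Purified PP2A (0.6 mU/well) preincubated with inhibitor 10 min at 37 °C. Reaction started with 200 μM Lys-Arg-pThr-Ile-Arg in 50 mM Tris-HCl pH 7.0, 100 μM CaCl₂; 60 min at room temperature. Released phosphate read by malachite green at 650 nm after 10 min; enzyme-plus-buffer blanks. IC50 from dose–response; mean of three independent experiments in duplicate.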

[4] = Cytotoxicity against human HepG2 cells measured after 48 hrs by MTT assay; type: functional, cell-based; details: HepG2, 48 h; how it was run: as §1
[5] = Cytotoxicity against human HeLa cells measured after 48 hrs by MTT assay; type: functional, cell-based; how it was run: as §1
[6] = Cytotoxicity against human HCT8 cells measured after 48 hrs by MTT assay; type: functional, cell-based; details: HCT-8, 48 h; how it was run: as §1
[7] = Octanol-water partition coefficient, log P of the compound; type: physicochemical
How it was run: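 Partition coefficient P = compound concentration in 1-octanol / compound concentration in water.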

HepG2 [8] = assay: Inhibition of PP2A in human HepG2 cells assessed as residual activity by measuring phosphopeptide substrate level at 1 uM using RRAT(pT)VA as substrate preincubated for 24 hrs followed by substrate addition measured after 30 mins by molybdate dye based assay relative to control; type: cell-based
How it was run: (§2)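 HepG2 cells treated 24 h in six-well plates, lysed, endogenous phosphate removed. Lysate incubated 30 min at 37 °C with phosphopeptide RRAT(pT)VA (5 μL of 1 mM). Stopped with molybdate dye mix; A600 after 15 min. Activity from phosphate standard curve, expressed relative to untreated control; mean ± SD.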

HepG2 [9] = assay: Inhibition of PP2A in human HepG2 cells assessed as residual activity by measuring phosphopeptide substrate level at 2 uM using RRAT(pT)VA as substrate preincubated for 24 hrs followed by substrate addition measured after 30 mins by molybdate dye based assay relative to control; type: cell-based; how it was run: as §2
HepG2 [10] = assay: Inhibition of PP2A in human HepG2 cells assessed as residual activity by measuring phosphopeptide substrate level at 5 uM using RRAT(pT)VA as substrate preincubated for 24 hrs followed by substrate addition measured after 30 mins by molybdate dye based assay relative to control; type: cell-based; how it was run: as §2
HepG2 [11] = assay: Inhibition of PP2A in human HepG2 cells assessed as reduction in phosphopeptide substrate level using RRAT(pT)VA as substrate preincubated for 24 hrs followed by substrate addition measured after 30 mins by molybdate dye based assay; type: cell-based; how it was run: as §2
Homo sapiens [12] = species: Homo sapiens; assay: Inhibition of human topoisomerase-2 catalytic activity assessed as reduction in pBR322 supercoiled DNA relaxation up to 100 uM measured after 60 mins by ethidium bromide staining agarose gel electrophoresis
How it was run: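 Relaxation assay with supercoiled pBR322 (250 ng/μL) and topoisomerase II (4 units) in kit buffer, 20 μL, 60 min at 37 °C. Compound at 50 or 100 μM. Stopped with 10% SDS, proteinase K, chloroform/isoamyl alcohol extraction. Run on 1% agarose in TAE pH 8.0, ethidium bromide stained.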

HepG2 [13] = assay: Induction of cell cycle arrest in human HepG2 cells assessed as accumulation at G2/M phase measured after 24 hrs by propidium iodide staining based flow cytometry; type: functional
How it was run: (§3)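 HepG2 cells exposed 24 h to 0, 0.5 or 1 μM. (1–5)×10⁵ cells harvested, PBS-washed, fixed in 70% ice-cold ethanol at least overnight. Stained 15 min in dark with 1% Triton X-100, 0.01% RNase, 0.05% PI. Cell-cycle distribution by flow cytometry.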

HepG2 [14] = assay: Induction of cell cycle arrest in human HepG2 cells assessed as accumulation at G2/M phase at 0.5 uM measured after 24 hrs by propidium iodide staining based flow cytometry (reference value: 9.4%); type: functional
HepG2 [15] = assay: Induction of cell cycle arrest in human HepG2 cells assessed as accumulation at G2/M phase at 1 uM measured after 24 hrs by propidium iodide staining based flow cytometry (reference value: 9.4%); type: functional
HepG2 [16] = assay: Induction of cell cycle arrest in human HepG2 cells assessed as increase in cyclin B1 expression at 0.5 to 1 uM measured after 24 hrs by western blot method; type: functional, cell-based
How it was run: (§4)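 HepG2 cells grown 24 h in flasks, then treated with 0, 0.5 or 1 μM for 24 h. Lysis in Tris/NP-40/SDS buffer with protease inhibitors; Bradford protein assay. 30 μg protein on 10% or 12% SDS-PAGE, PVDF transfer, milk block 2 h. Cyclin B1 or cdc2 antibodies (1:500–1:1000) overnight at 4 °C, then secondary. β-actin loading control.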

HepG2 [17] = assay: Induction of cell cycle arrest in human HepG2 cells assessed as decrease in G1 phase at 0.5 to 1 uM measured after 24 hrs by propidium iodide staining based flow cytometry; type: functional; how it was run: as §3
HepG2 [18] = assay: Induction of cell cycle arrest in human HepG2 cells assessed as decrease in G1 phase by propidium iodide staining based flow cytometry; type: functional; details: TDE = time-dependent effect; how it was run: as §3
HepG2 [19] = assay: Induction of cell cycle arrest in human HepG2 cells assessed as increase in cyclin B1 expression measured after 24 hrs by western blot method; type: functional, cell-based; how it was run: as §4
HepG2 [20] = assay: Induction of cell cycle arrest in human HepG2 cells assessed as increase in cyclin cdc-2 expression measured after 24 hrs by western blot method; type: functional, cell-based; how it was run: as §4
Bos taurus = species: Bos taurus; assay: Binding affinity to calf thymus DNA at 1 uM at pH 7.2 measured after 5 mins by fluorescence spectroscopic method
How it was run: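 CT DNA titrated (0–5 μM) into 1 μM compound in pH 7.2 PBS, equilibrated 5 min at 25 °C. Excitation at 318 nm, emission recorded over 280–400 nm. CT DNA samples in PBS at matching concentrations served as blanks.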

Homo sapiens [21] = species: Homo sapiens; assay: Inhibition of human topoisomerase-2 catalytic activity assessed as reduction in pBR322 supercoiled DNA relaxation at 100 uM measured after 60 mins by ethidium bromide staining agarose gel electrophoresis
How it was run: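 Kit-based relaxation assay: supercoiled pBR322 plasmid DNA (250 ng/μL) with topoisomerase II (4 units) in kit assay buffer, 20 μL final, 60 min at 37 °C. Reaction stopped with 10% SDS, proteinase K treated, chloroform/isoamyl alcohol (24:1) extracted. Products resolved on 1% agarose in TAE (pH 8.0), ethidium bromide stained. Test concentrations 50 and 100 μM.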

| SMILES | IC50 [1] | IC50 at 48 h [2] | IC50 [3] | IC50 [4] | IC50 [5] | IC50 [6] | logP ([7]; read-out: logP) | also measured |
| --- | --- | --- | --- | --- | --- | --- | --- | --- |
| O=C1OC(=O)C2C3CCC(O3)C12 (stereo not drawn) [DEMETHYL-CANTHARIDIN] | 12.2 µM | 26.7 µM | 0.48 µM |  |  |  |  |  |
| COc1cc([C@@H]2c3cc4c(cc3[C@@H](NC(=O)[C@H](c3ccccc3)N3C(=O)C5C6CCC(O6)C5C3=O)[C@H]3COC(=O)[C@H]23)OCO4)cc(OC)c1O (stereo partly drawn) | 7.03 µM | 26.7 µM | > 100 µM | 1.98 µM | 28.5 µM | 15.3 µM | 1.99 |  |
| COc1cc([C@@H]2c3cc4c(cc3[C@@H](NC(=O)[C@H](CC(C)C)N3C(=O)C5C6CCC(O6)C5C3=O)[C@H]3COC(=O)[C@H]23)OCO4)cc(OC)c1O (stereo partly drawn) | 8.11 µM | 21.9 µM | > 100 µM | 10.5 µM | > 100 µM | 21.4 µM | 1.83 |  |
| CC[C@H](C)[C@@H](C(=O)N[C@@H]1c2cc3c(cc2[C@@H](c2cc(OC)c(O)c(OC)c2)[C@H]2C(=O)OC[C@@H]21)OCO3)N1C(=O)C2C3CCC(O3)C2C1=O (stereo partly drawn) | 10.1 µM | 65.2 µM | 75.7 µM | 3.21 µM | 2.52 µM | 23.6 µM | 1.91 |  |
| COc1cc([C@@H]2c3cc4c(cc3[C@@H](NC(=O)[C@H](C)N3C(=O)C5C6CCC(O6)C5C3=O)[C@H]3COC(=O)[C@H]23)OCO4)cc(OC)c1O (stereo partly drawn) | 44.5 µM | 35.6 µM | > 100 µM | 13.7 µM | 15.1 µM | 16.9 µM | 0.62 |  |
| COc1cc([C@@H]2c3cc4c(cc3[C@@H](NC(=O)CCN3C(=O)C5C6CCC(O6)C5C3=O)[C@H]3COC(=O)[C@H]23)OCO4)cc(OC)c1O (stereo partly drawn) | 6.21 µM | > 100 µM | 9.52 µM | 8.42 µM | 10.8 µM | 17.2 µM | 0.41 |  |
| COc1cc([C@@H]2c3cc4c(cc3[C@@H](NC(=O)CCCN3C(=O)C5C6CCC(O6)C5C3=O)[C@H]3COC(=O)[C@H]23)OCO4)cc(OC)c1O (stereo partly drawn) | 4.57 µM | > 100 µM | 0.49 µM | < 0.01 µM | 4.33 µM | 3.48 µM | 0.68 | Activity (HepG2 [8]): 73%; Activity (HepG2 [9]): 32%; Activity (HepG2 [10]): 27%; inhibition (HepG2 [11]): Dose-dependent effect; inhibition (Homo sapiens [12]): Active; Activity (HepG2 [13]): Dose-dependent effect; Activity (HepG2 [14]): 27.6%; Activity (HepG2 [15]): 58.6%; Activity (HepG2 [16]): Active; Activity (HepG2 [17]): Active; Activity (HepG2 [18]): Tde; Activity (HepG2 [19]): Dose-dependent effect; Activity (HepG2 [20]): Dose-dependent effect; Activity (Bos taurus): Active |
| COc1cc([C@@H]2c3cc4c(cc3[C@@H](NC(=O)c3ccc(N5C(=O)C6C7CCC(O7)C6C5=O)cc3)[C@H]3COC(=O)[C@H]23)OCO4)cc(OC)c1O (stereo partly drawn) | 3.42 µM | 46.5 µM | 3.63 µM | 0.1 µM | 2.61 µM | 3.12 µM | 2.06 |  |
| COc1cc([C@@H]2c3cc4c(cc3[C@@H](NC(=O)[C@H](Cc3cc5ccccc5[nH]3)N3C(=O)C5C6CCC(O6)C5C3=O)[C@H]3COC(=O)[C@H]23)OCO4)cc(OC)c1O (stereo partly drawn) | 12 µM | 72.4 µM | 58.3 µM | 6.84 µM | 2.35 µM | 15.2 µM | 1.69 |  |
| COc1cc([C@@H]2c3cc4c(cc3[C@@H](NC(=O)[C@H](C(C)C)N3C(=O)C5C6CCC(O6)C5C3=O)[C@H]3COC(=O)[C@H]23)OCO4)cc(OC)c1O (stereo partly drawn) | 6.73 µM | 44.4 µM | 1.12 µM | 1.62 µM | 8.3 µM | 7.81 µM | 1.48 |  |
| COc1cc([C@@H]2c3cc4c(cc3[C@@H](NC(=O)CN3C(=O)C5C6CCC(O6)C5C3=O)[C@H]3COC(=O)[C@H]23)OCO4)cc(OC)c1O (stereo partly drawn) | 5.47 µM | 33.5 µM | 0.68 µM | 0.14 µM | 1.65 µM | 17.1 µM | 0.13 |  |
| COc1cc([C@@H]2c3cc4c(cc3[C@@H](NC(=O)[C@H](Cc3ccccc3)N3C(=O)C5C6CCC(O6)C5C3=O)[C@H]3COC(=O)[C@H]23)OCO4)cc(OC)c1O (stereo partly drawn) | 14.1 µM | 29.6 µM | > 100 µM | 5.53 µM | 16 µM | 11.6 µM | 2.27 |  |
| COc1cc([C@@H]2c3cc4c(cc3[C@@H](O[C@@H]3O[C@@H]5CO[C@@H](C)O[C@H]5[C@H](O)[C@H]3O)[C@H]3COC(=O)[C@H]23)OCO4)cc(OC)c1O [ETOPOSIDE] | 29.7 µM | 17.6 µM |  | 5.21 µM | 13.5 µM | 10 µM |  | logP [7]: 2.74; inhibition (Homo sapiens [21]): Active |
| COc1cc([C@@H]2c3cc4c(cc3[C@@H](NC(=O)[C@H](CCSC)N3C(=O)C5C6CCC(O6)C5C3=O)[C@H]3COC(=O)[C@H]23)OCO4)cc(OC)c1O (stereo partly drawn) | 6.12 µM | 30.4 µM | 1.29 µM | 7.04 µM | 2.82 µM | 12.3 µM | 0.93 |  |
